# UCH37 inh: inhibitors of human UCH37 deubiquitinase, primary screen, biochemical, Ub-AMC cleavage, fluorescence; Ubiquitin carboxyl-terminal hydrolase isozyme L5 (Homo sapiens), Q9Y5K5; purified proteasome/UCH37; inhibition, % (no concentration beside the values); 0.33% of 330,000 active;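 active = mean inhibition over replicate wells above about 20%, limit read from the data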;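 also: 0% = compound-free wells with enzyme and 100% = wells lacking proteasome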
# Target sequence (Q9Y5K5 whole entry, looked up): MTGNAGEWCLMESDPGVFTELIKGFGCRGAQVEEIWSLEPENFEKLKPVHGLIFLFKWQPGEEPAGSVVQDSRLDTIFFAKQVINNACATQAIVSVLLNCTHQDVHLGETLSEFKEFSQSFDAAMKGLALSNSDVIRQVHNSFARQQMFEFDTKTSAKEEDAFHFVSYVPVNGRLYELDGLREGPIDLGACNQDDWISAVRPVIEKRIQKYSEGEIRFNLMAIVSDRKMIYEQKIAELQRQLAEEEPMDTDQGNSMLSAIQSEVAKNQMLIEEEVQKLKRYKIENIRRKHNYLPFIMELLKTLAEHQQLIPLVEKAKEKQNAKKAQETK
#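 Material: Human UCH37 enzyme supplied as purified proteasome complex | Schedule: 30 min compound-proteasome preincubation then 25 min substrate reaction, room temperature | Detection: AMC fluorescence from Ub-AMC cleavage, excitation 355 nm, emission 460 nm | Benchmarks: Wells without proteasome as full block, compound-free enzyme plus substrate as uninhibited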
# NR3A LBD binder: binders of NR3A ligand-binding domain, primary screen, biophysical, differential scanning fluorimetry, uHTS; NR3A LBD differential scanning fluorimetry, Tm shift; 0% = protein alone, 100% = glycine-bound protein; Tm shift relative to glycine control, % at 25 µM; 2.5% of 340,000 active; AID 1259313, 2017;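 active = melting temperature shift of at least 10% of the positive control shift, at one fixed dose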
# PAFAH1B3 inh: PAFAH1B3 enzyme inhibitors, primary screen, biochemical, fluorescence polarization, human | Platelet-activating factor acetylhydrolase IB subunit alpha1 (Homo sapiens), Q15102 | recombinant PAFAH1B3, FP-rhodamine probe | inhibition, % at 3.39 µM | 0.28% of 340,000 active | AID 492972, 2010;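 active = inhibition above the screen-wide average of all tested compounds plus 3 SD, cut at about 25% in these data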;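 also: 0% = enzyme with DMSO only and 100% = wells lacking PAFAH1B3 protein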
# PAFAH2 FP inh: PAFAH2 enzyme inhibitors, primary screen, biochemical, fluorescence polarization, human; recombinant PAFAH2, FP-rhodamine activity probe; 0.99% of 340,000 active; AID 492956, 2010; inhibition, % at 3.39 µM;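 active = inhibition above the mean over all tested compounds plus 3 SD, cut at about 30% in these data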;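 also: inhibitors block probe labeling of enzyme so polarization drops; 0% = enzyme with DMSO and 100% = wells lacking PAFAH2 protein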
# PAFAH1B2 FP inh: PAFAH1B2 enzyme inhibitors, primary screen, biochemical, fluorescence polarization, human; recombinant PAFAH1B2, FP-rhodamine activity probe; 1.2% of 340,000 active; inhibition, % at 3.39 µM; AID 492953, 2010; Platelet-activating factor acetylhydrolase IB subunit alpha2 (Homo sapiens), P68402;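 active = inhibition above the mean of all tested compounds plus 3 SD, cut at about 24% in these data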;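 also: 0% = enzyme with DMSO and 100% = wells lacking PAFAH1B2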
# Target sequence (P68402 whole entry, looked up): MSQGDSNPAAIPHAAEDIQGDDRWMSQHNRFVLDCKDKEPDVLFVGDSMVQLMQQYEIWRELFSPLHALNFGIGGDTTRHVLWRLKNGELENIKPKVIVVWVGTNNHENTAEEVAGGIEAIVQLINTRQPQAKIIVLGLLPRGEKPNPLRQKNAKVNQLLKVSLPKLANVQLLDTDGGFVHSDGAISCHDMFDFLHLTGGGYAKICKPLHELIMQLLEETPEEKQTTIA
# pPAFAH FP inh: pPAFAH enzyme inhibitors, primary screen, biochemical, fluorescence polarization, human. 1.5% of 330,000 active. recombinant pPAFAH, FP-rhodamine probe fluorescence polarization. inhibition, % at 3.39 µM;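 active = inhibition above the mean inhibition across the screen plus 3 SD, cut at about 25% in these data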;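 also: inhibitors block binding of the rhodamine activity-based probe so polarization drops; 0% = enzyme with DMSO and 100% = wells lacking pPAFAH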
# * marks the source's active call; other numbers are inactive results; · = no result shown. An excerpt weighted towards active compounds, which were near 4.8% of everything screened.
SMILES,UCH37 inh,NR3A LBD binder,PAFAH1B3 inh,PAFAH2 FP inh,PAFAH1B2 FP inh,pPAFAH FP inh
Cc1cccc(N2CCN(C(=O)c3ccc4nc(-c5ccco5)c(-c5ccco5)nc4c3)CC2C)c1 (stereo not given),-22,-8,6,1,2,26*
CCOC(=O)C1(CCC(C)=NNC(N)=O)CC(C)OC1=O (stereo not given),2,·,·,·,·,·
CCc1ccc[n+](-c2[nH]c(=O)sc2C=N/N=C(\[O-])c2ccncc2)c1,20,·,·,·,·,·
CC(C)Cn1c(N)c(C(=O)COC(=O)c2ccc(Cl)cc2)c(=O)n(C)c1=O,3,-1,-1,2,3,5
O=C(Nc1cccc(Cl)c1)c1cc(S(=O)(=O)N2CCOCC2)cs1,6,31*,5,-8,3,8
O=[N+]([O-])c1cccc(C(=Nc2cccc(Cl)c2)NO)c1,-1,-1,10,2,5,0
CC(=NNC(=O)COc1ccc(C(C)(C)C)cc1)c1ccc(-n2ccnc2)cc1,1,·,·,·,·,·
Cc1cccc(C(=O)Nc2ccc(C(=O)N/N=C/c3ccc4c(c3)OCO4)cc2)c1,·,24*,-15,-10,-4,2
Cc1noc(NS(=O)(=O)c2ccc(NC(=O)c3cc(F)c(F)c(F)c3F)cc2)c1C,6,92*,-4,-3,2,·
COC(=O)c1ccc(NC(=O)CC(=O)Nc2ccc(C(=O)OC)cc2)cc1,2,0,2,-8,2,-10
COc1cc(NC(=O)c2ccc(NS(=O)(=O)c3c(C)noc3C)cc2)cc(OC)c1,1,19*,8,-3,3,7
O=C(Oc1ccc(-c2csnn2)cc1)c1cccs1,5,29*,6,3,1,-1
COc1ccc(C=NNC(=O)c2cnccn2)cc1O,3,·,·,·,·,·
CNc1nc(NN=Cc2cc([N+](=O)[O-])ccc2F)nc(Nc2ccccc2)n1,5,·,·,·,·,·
O=C(N/N=C/c1cc([N+](=O)[O-])ccc1O)c1c[nH]c2ccccc12,·,27*,22,4,4,13
O=C1NCCOC(=O)[C@@H](Cc2ccc(F)cc2)C/C=C\C[C@@H]1CC(=O)N(CCO)Cc1ccccc1,2,-1,1,-1,26*,4
C(=N\Nc1nc(Nc2ccccc2)nc(N2CCOCC2)n1)/c1c[nH]c2ccccc12,·,18*,·,·,·,11
CCOc1ccc(S(=O)(=O)N2CCN(Cc3ccc4c(c3)OCO4)CC2)cc1OCC,·,-2,3,-12,-1,0
Cc1cc2nc(-c3ccc(SCC(=O)Nc4ccc(S(=O)(=O)NC5CC5)cc4)nc3)[nH]c2cc1C,-82,32*,-48,-51,-32,-16
CN(Cc1ccc(F)cc1)C(=O)c1cccc(NS(=O)(=O)c2ccccc2)c1,3,1,-2,4,13,25*
Cc1ccc2nc(-c3ccc(NC(=O)Cc4cccs4)cc3)[nH]c2c1,-270,34*,-3,2,0,-1
Cc1ccn2c(=O)nc(SCC(=O)c3ccc(Cl)cc3)nc2c1,4,1,4,6,6,25*
Cc1ccc(/C=C2\SC(=S)N(CCC(=O)NNC(=O)c3ccc(O)cc3)C2=O)cc1,4,23*,-147,-124,-86,-46
O=[N+]([O-])c1ccc(Cl)c(C=NNc2nc(N3CCOCC3)nc(N3CCOCC3)n2)c1,4,·,·,·,·,·
Cc1cc(C(=O)OCC(=O)Nc2ccccc2C)c(C)o1,1,0,0,28,2,4
SMILES,UCH37 inh,NR3A LBD binder,PAFAH1B3 inh,PAFAH2 FP inh,PAFAH1B2 FP inh,pPAFAH FP inh
COc1ccccc1-c1c(-c2ccc(OCC(=O)NN)cc2O)n[nH]c1C(F)(F)F,5,-2,4,-6,2,-3
O=[N+]([O-])c1ccc(C=NNc2ccccc2)cc1,3,34*,7,2,6,·
COc1ccc(C2(C(=O)O)CCCC2)cc1,3,11*,5,-6,5,2
CCOC(=O)c1sc(N=CN(C)C)nc1C,9,·,·,·,·,·
Cc1[nH]c2ccccc2c1/C=N/NC(=O)C1CC1(c1ccccc1)c1ccccc1 (stereo not given),·,12*,22,-10,10,8
COc1ccc(C(=O)OCC(=O)NC(=O)NC2CCCC2)c(OC)c1,-1,0,5,25,1,3
CC(=NO)C(=O)NCCCNCCCN(C)C,0,·,·,·,·,·
O=C(O)c1[nH]c2ccccc2c1C(c1cc(Br)ccc1O)c1c(C(=O)O)[nH]c2ccccc12,4,11*,3,13,94*,15
O=C(N/N=C/c1ccc(O)cc1)Nc1cccc2nsnc12,·,17*,6,5,0,6
COc1ccc(C(C)=NNC(=O)c2ccncc2)cc1[N+](=O)[O-],2,·,·,·,·,·
Nc1c(C(=O)NN=Cc2ccc(OCc3ccccc3)cc2)cnn1-c1ccccc1,6,·,·,·,·,·
N#CC1=C(SCC(=O)c2cc3ccccc3oc2=O)NC(=O)C(C#N)C12CCCC2 (stereo not given),2,6,-3,7,-3,16
C=CCNC(=S)NN=C(C)c1cccnc1,0,·,·,·,·,·
ON=Cc1ccccc1Oc1ccc(F)cc1,4,·,·,·,·,·
O=C1S/C(=C\c2ccc(O)c([N+](=O)[O-])c2)C(=O)N1c1ccccc1Cl,·,2,21,27,3,34*
O=[N+]([O-])c1cccc(C=NNc2ccccc2)c1,2,34*,8,4,-2,·
O=C(Nc1cccc(Cl)c1)OCCOCCOC(=O)Nc1cccc(Cl)c1,3,36*,3,-7,18,·
NC(=S)Cc1nc(-c2ccc(Cl)cc2)cs1,2,-17,4,-1,6,25*
O=C(N/N=C/c1cccnc1)c1ccc(NC(=O)c2cccc(Cl)c2)cc1,·,12*,-3,-8,-3,0
C#CCOCCOCCOCCNc1nc(N2CCN(C(=O)CCCCCCCCCCNC(=O)[C@H](CO)n3cc(CCCSC)nn3)CC2)nc(N2CCN(C(=O)CCCCCCCCCCNC(=O)[C@H](CCCCN)n3cc(C[C@@H](C)CC)nn3)CC2)n1,·,·,·,·,·,1
O=C(O)c1ccc(NN=Cc2ccc(OC(=O)c3ccccc3Cl)cc2)cc1,-9,·,·,·,·,·
O=C(N/N=C/c1ccc[nH]1)c1c[nH]c2ccccc12,·,32*,6,-2,7,·
Cc1ccccc1Cn1cc(C=Nn2cnnc2)c2ccccc21,3,·,·,·,·,·
CC(Oc1cccc(Cl)c1)C(=O)Nc1cc(Cl)ccc1N1CCOCC1 (stereo not given),-1,21*,1,0,0,3
